Experiments:
Assay type in all cases: functional
Canis familiaris [1] = experiment: Antisecretory activity in histamine stimulated dogs at 2 mg/kg dose administered intravenously; settings: Canis lupus familiaris, route intravenous
Method in brief: (§1)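 Adult mongrel dogs with surgically prepared Heidenhain pouches, acid secretion stimulated with histamine. Compound given intravenously (0.1-5 mg/kg range). Acid output reduction is expressed relative to the nondrug-treated control value in the same animal, each dog serving as its own control. Unless noted otherwise, one dog per compound. ED50 is the iv dose reducing acid output to 50% of control.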

Canis familiaris [2] = experiment: Antisecretory activity in histamine stimulated dogs at 8 mg/kg dose administered orally; settings: Canis lupus familiaris, route oral
Method in brief: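 Heidenhain pouch mongrel dogs, histamine-stimulated acid secretion. Compound given orally at 2–8 mg/kg. Reduction in acid output is relative to the same animal's own nondrug control, since histamine response depends on pouch size. Usually a single dog per compound. Oral ED50 is the dose reducing acid output to 50% of control.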

Rattus norvegicus [3] = species on record: Rattus norvegicus; experiment: Cytoprotective activity in rats against the ethyl alcohol stimulated ulcers measured as effective dose
Method in brief: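 Rats were dosed orally at 1–30 mg/kg, 30 min before an oral challenge of absolute ethanol. Ethanol-induced gastric lesions were scored 1 h later, and an effective dose was estimated.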

Rattus norvegicus [4] = experiment: Antisecretory activity in pylorus ligated rats at a 40 mg/kg dose administered intraperitoneally; settings: ip, route intraperitoneal
Method in brief: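 Pylorus-ligated rats, six per compound and eight controls. Compound given intraperitoneally at 40 mg/kg at the time of ligation. Reduction in acid output measured over 4 h.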

Canis familiaris [5] = experiment: Antisecretory activity in histamine stimulated dogs following 5 mg/kg i.v. administration.; settings: Canis lupus familiaris, route intravenous; method in brief: as §1

Compound	inhibition in vivo at 2 mg/kg (Canis familiaris [1])	inhibition in vivo at 8 mg/kg (Canis familiaris [2])	ED50 (Rattus norvegicus [3])	inhibition in vivo at 40 mg/kg (Rattus norvegicus [4])	inhibition in vivo at 5 mg/kg (Canis familiaris [5])
Cc1nc2c(OCc3ccccc3)cccn2c1/N=C/N(C)C	12%	0%	9.8 mg/kg	64%	–
COC(=O)Nc1c(C)nc2c(OCc3ccccc3)cccn12	–	–	–	0%	–
Cc1ccn2c(C)c(C)nc2c1OCc1ccccc1	70%	35%	16 mg/kg	92%	–
Cc1cc(OCc2ccccc2)c2nc(C)c(N)n2c1	46%	50%	2.3 mg/kg	65%	–
CCNc1c(C)nc2c(OCc3ccccc3)nccn12	–	–	6 mg/kg	48%	0%
Cc1nc2c(OCc3ccccc3)cccn2c1CN	–	9%	–	46%	49%
CSc1c(C)nc2c(CCc3ccccc3)cccn12	–	–	8.5 mg/kg	28%	0%
Cc1nc2c(OCc3ccccc3)cccn2c1NC=O	3%	–	10 mg/kg	49%	–
CC(=O)Nc1c(C)nc2c(CCc3ccccc3)cccn12	–	16%	12 mg/kg	40%	3%
CC(=O)Nc1c(C)nc2c(OCc3ccccc3)cccn12	24%	44%	4.6 mg/kg	93%	–
Cc1nc2c(OCc3ccccc3)cccn2c1NC(C)C	–	–	16 mg/kg	18%	0%
Cc1nc2c(OCc3ccccc3)ccc(C)n2c1C	13%	–	8 mg/kg	26%	–
Cc1nc2n(c1CC#N)CCCC2OCc1ccccc1 (centres undefined)	–	–	–	44%	0%
Cc1nc2c(OCCc3ccccc3)cccn2c1N	39%	39%	5.2 mg/kg	56%	–
Cc1nc2c(SCc3ccccc3)cccn2c1N	0%	11%	5.7 mg/kg	0%	–
Cc1nc2c(OCc3ccccc3)cccn2c1N(C)C	85%	72%	2.8 mg/kg	76%	–
CNc1c(C)nc2c(OCc3ccccc3)cccn12	–	–	9.8 mg/kg	55%	–
Cc1nc2c(OCc3ccc(C(F)(F)F)cc3)cccn2c1N	0%	8%	6.5 mg/kg	78%	–
Cc1nc2c(CCc3ccccc3)cccn2c1O	0%	–	9.6 mg/kg	32%	–

Compound	inhibition in vivo at 2 mg/kg (Canis familiaris [1])	inhibition in vivo at 8 mg/kg (Canis familiaris [2])	ED50 (Rattus norvegicus [3])	inhibition in vivo at 40 mg/kg (Rattus norvegicus [4])	inhibition in vivo at 5 mg/kg (Canis familiaris [5])
COc1c(C)nc2c(OCc3ccccc3)cccn12	–	–	3.6 mg/kg	49%	37%
Cc1nc2ccc(CCc3ccccc3)cn2c1N	6%	0%	5.7 mg/kg	52%	–
Cc1nc2c(NCc3ccccc3)cccn2c1N	98%	89%	9.6 mg/kg	84%	–
Cc1nc2c(CCc3ccccc3)nccn2c1N	–	–	–	–	18%
Cc1nc2c(Oc3ccccc3)cccn2c1N	40%	19%	5 mg/kg	34%	–
Cc1nc2cc(CCc3ccccc3)ccn2c1N	17%	0%	5.2 mg/kg	50%	–
CCCN(CCC)c1c(C)nc2c(OCc3ccccc3)cccn12	–	–	8.4 mg/kg	60%	0%
Cc1nc2c(OCc3ccccc3)cccn2c1NCc1ccccc1	–	–	2.5 mg/kg	48%	0%
CC(C)(C)c1nc2c(OCc3ccccc3)cccn2c1N	–	0%	15 mg/kg	0%	2%
Cc1nc2c(COc3ccccc3)cccn2c1N	–	39%	6.6 mg/kg	27%	34%
CC(C)c1nc2c(OCc3ccccc3)cccn2c1N	24%	0%	2.7 mg/kg	0%	–
CNC(=O)Nc1c(C)nc2c(OCc3ccccc3)cccn12	–	–	3.5 mg/kg	22%	27%
Cc1nc2c(OCc3ccccc3)cccn2c1CCN	6%	9%	–	63%	–
CCNc1c(C)nc2c(CCc3ccccc3)cccn12	–	65%	5.2 mg/kg	78%	11%
Cc1nc2c(OCc3ccccn3)cccn2c1N	–	15%	2.3 mg/kg	16%	–
CCCc1nc2c(OCc3ccccc3)cccn2c1N	45%	0%	–	31%	–
CCCCc1nc2c(OCc3ccccc3)cccn2c1N	45%	0%	7.5 mg/kg	26%	–
CCCNc1c(C)nc2c(OCc3ccccc3)cccn12	12%	68%	5.3 mg/kg	99%	–

Reference: ChEMBL document CHEMBL1123641, “Antiulcer agents. 2. Gastric antisecretory, cytoprotective, and metabolic properties of substituted imidazo[1,2-a]pyridines and analogues” (J Med Chem, 1987)
